# ChEMBL document CHEMBL5154895, “Mechanistic Studies and In Vivo Efficacy of an Oxadiazole-Containing Antibiotic” (J Med Chem, 2022)
# Experiments:
# [1] = Toxicity in Balb/c mouse infected with methicillin-resistant Staphylococcus aureus USA300 assessed as necrosis administered topically twice daily 2 days post infection and measured after 5 days post compound treatment by H and E staining based histopathological analysis; details: in vivo, topical_or_ocular, 120 h, time 5 day
# Summary of the method: (§1)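 MRSA USA300-infected punch wounds in mice, n=5. Topical 2% agent or petroleum jelly vehicle twice daily from day 2 for 5 days. The left wound was formalin-fixed, cut into 4-μm sections and H&E-stained. Whole slides were scanned and assessed by a board-certified veterinary pathologist for necrosis, inflammation, haemorrhage and related features.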
# [2] = Toxicity in Balb/c mouse infected with methicillin-resistant Staphylococcus aureus USA300 assessed as hemorrhage administered topically twice daily 2 days post infection and measured after 5 days post compound treatment by H and E staining based histopathological analysis; details: in vivo, topical_or_ocular, 120 h, time 5 day; summary of the method: as §1
# [3] = Toxicity in Balb/c mouse infected with methicillin-resistant Staphylococcus aureus USA300 assessed as chronic inflammatory response administered topically twice daily 2 days post infection and measured after 5 days post compound treatment by H and E staining based histopathological analysis; details: in vivo, topical_or_ocular, 120 h, time 5 day; summary of the method: as §1
# [4] = In vivo antibacterial activity against methicillin-resistant Staphylococcus aureus USA300 infected in Balb/c mouse model assessed as reduction in bacterial infection in skin wounds administered topically twice daily 2 days post infection and measured after 5 days post compound treatment by CFU counting; design: scale not given: the % may be the effect or the level left; details: time 5 day
# Staphylococcus aureus [5] = experiment: Antibacterial activity against Staphylococcus aureus ATCC 25923 assessed as inhibition of bacterial growth incubated for 18 to 20 hrs by broth microdilution method; type: functional; details: time 18-20 hrs
# Summary of the method: (§2)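 Broth microdilution per CLSI. Inoculum at 0.5 McFarland, diluted in cation-adjusted Mueller Hinton broth to about 5 × 10^5 CFU/mL. Serial compound dilutions incubated aerobically at 37° C for 18–20 hours. MIC taken as the lowest concentration completely inhibiting visible growth.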
# Staphylococcus aureus [6] = experiment: Antibacterial activity against Staphylococcus aureus MRSA ATCC 33592 assessed as inhibition of bacterial growth incubated for 18 to 20 hrs by broth microdilution method; type: functional; details: time 18-20 hrs; summary of the method: as §2
# [7] = Toxicity in Balb/c mouse infected with methicillin-resistant Staphylococcus aureus USA300 assessed as necrosis at 25 mg/kg, ip administered 2 days post infection twice daily and measured after 5 days post compound treatment by H and E staining based histopathological analysis; type: organism-based; details: in vivo, 120 h, time 5 day
# [8] = Toxicity in Balb/c mouse infected with methicillin-resistant Staphylococcus aureus USA300 assessed as chronic inflammatory response at 25 mg/kg, ip administered 2 days post infection twice daily and measured after 5 days post compound treatment by H and E staining based histopathological analysis; type: organism-based; details: in vivo, 120 h, time 5 day
# [9] = In vivo antibacterial activity against methicillin-resistant Staphylococcus aureus USA300 infected Balb/c mouse model assessed as reduction in bacterial infection in skin wounds at 25 mg/kg , ip administered 2 days post infection once daily and measured after 5 days post compound treatment by histopathological analysis; design: scale not given: the % may be the effect or the level left; details: time 5 day
# [10] = Toxicity in Balb/c mouse infected with methicillin-resistant Staphylococcus aureus USA300 assessed as hemorrhage at 25 mg/kg, ip administered 2 days post infection twice daily and measured after 5 days post compound treatment by H and E staining based histopathological analysis; type: organism-based; details: in vivo, 120 h, time 5 day
MIC (Staphylococcus aureus [5]) [µg/mL],MIC (Staphylococcus aureus [6]) [µg/mL],SMILES,other results
–,–,C/C(=C\C(=O)OCCCCCCCCC(=O)O)C[C@@H]1OC[C@H](C[C@@H]2O[C@H]2[C@@H](C)[C@H](C)O)[C@@H](O)[C@H]1O [MUPIROCIN],Activity [1]: Toxic; Activity [2]: Toxic; Activity [3]: Toxic; Activity [4]: 98.8%
16,16,CN(C)S(=O)(=O)c1ccc(C(=O)Nc2nnc(-c3ccc(C(F)(F)F)cc3)o2)cc1,–
2,2,CC1CCCCN1S(=O)(=O)c1ccc(C(=O)Nc2nnc(-c3ccc(C(F)(F)F)cc3)o2)cc1 (stereo unspecified),–
2,2,CC1CCCN(S(=O)(=O)c2ccc(C(=O)Nc3nnc(-c4ccc(C(F)(F)F)cc4)o3)cc2)C1 (stereo unspecified),–
> 64,> 64,C[C@@H]1C[C@H](C)CN(S(=O)(=O)c2ccc(C(=O)N(C)c3nnc(-c4ccc(C(F)(F)F)cc4)o3)cc2)C1,–
2,2,O=C(Nc1nnc(-c2ccc(C(F)(F)F)cc2)o1)c1ccc(S(=O)(=O)N2CCCCC2)cc1,–
–,–,CCC[C@@H]1C[C@@H](C(=O)N[C@@H]([C@H]2O[C@H](SC)[C@H](O)[C@@H](O)[C@H]2O)[C@H](C)Cl)N(C)C1 [CLINDAMYCIN],Activity [7]: Toxic; Activity [8]: Toxic; Activity [9]: 93.4%; Activity [10]: Toxic
2,2,O=C(Nc1nnc(-c2ccc(C(F)(F)F)cc2)o1)c1ccc(S(=O)(=O)N2C[C@@H]3CC[C@H]2C3)cc1,–
1,1,CC1CCN(S(=O)(=O)c2ccc(C(=O)Nc3nnc(-c4ccc(C(F)(F)F)cc4)o3)cc2)CC1,–
2,2,O=C(Nc1nnc(-c2ccc(C(F)(F)F)cc2)o1)c1ccc(S(=O)(=O)N2CCCC2)cc1,–
4,4,O=C(Nc1nnc(-c2ccc(C(F)(F)F)cc2)o1)c1ccc(S(=O)(=O)NC2CC2)cc1,–
